# Where a chain is given by its changes, count along the chain named. Activity calls are given as the source filed them. No cut-off for these calls is given here.
# How the values were obtained:
# [1] = tested on: T1, Histone deacetylase 6 (Danio rerio), F8W4B7 [H573A]; experiment: Irreversible inhibition of Danio rerio HDAC6 H573A mutant catalytic domain 2 assessed as enzyme catalysed ring opening by measuring reduction in 2-(Benzylamino)-N'-(2,2-difluoroacetyl)pyrimidine-5-carbohydrazide formation at 100 uM incubated overnight by LC-MS analysis
# T1 sequence (whole entry): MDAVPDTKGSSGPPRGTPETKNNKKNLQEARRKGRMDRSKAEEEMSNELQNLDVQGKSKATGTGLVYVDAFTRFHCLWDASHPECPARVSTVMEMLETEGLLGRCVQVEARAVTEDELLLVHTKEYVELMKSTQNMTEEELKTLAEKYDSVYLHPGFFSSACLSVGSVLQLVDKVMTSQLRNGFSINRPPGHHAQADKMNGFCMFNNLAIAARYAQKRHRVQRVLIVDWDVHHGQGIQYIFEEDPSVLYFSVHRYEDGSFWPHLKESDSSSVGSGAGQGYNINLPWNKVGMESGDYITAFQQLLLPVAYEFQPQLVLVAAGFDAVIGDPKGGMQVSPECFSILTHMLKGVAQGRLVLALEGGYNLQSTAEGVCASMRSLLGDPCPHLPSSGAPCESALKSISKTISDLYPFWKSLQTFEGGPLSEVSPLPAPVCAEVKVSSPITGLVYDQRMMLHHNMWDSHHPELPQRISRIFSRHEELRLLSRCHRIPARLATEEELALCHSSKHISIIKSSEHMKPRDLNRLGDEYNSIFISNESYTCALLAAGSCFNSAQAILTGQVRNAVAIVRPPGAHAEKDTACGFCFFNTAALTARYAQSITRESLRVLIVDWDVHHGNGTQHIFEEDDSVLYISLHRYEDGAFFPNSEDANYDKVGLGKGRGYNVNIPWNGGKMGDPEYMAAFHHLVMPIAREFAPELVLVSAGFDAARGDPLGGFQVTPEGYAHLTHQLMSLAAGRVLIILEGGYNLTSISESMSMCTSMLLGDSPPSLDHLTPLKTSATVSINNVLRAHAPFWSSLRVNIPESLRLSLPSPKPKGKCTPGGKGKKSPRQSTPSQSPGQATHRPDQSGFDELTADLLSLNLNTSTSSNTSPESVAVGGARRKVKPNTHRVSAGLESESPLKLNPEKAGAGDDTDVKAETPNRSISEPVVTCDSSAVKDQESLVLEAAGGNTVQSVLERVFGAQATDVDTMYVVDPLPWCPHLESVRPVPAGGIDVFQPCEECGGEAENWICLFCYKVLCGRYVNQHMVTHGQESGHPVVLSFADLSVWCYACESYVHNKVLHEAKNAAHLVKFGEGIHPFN
# Outline: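 Zebrafish HDAC6 CD2 mutants were made by site-directed mutagenesis and expressed in BL21(DE3). Enzyme at 50 μM was incubated overnight with 100 μM inhibitor in 50 mM HEPES pH 7.5, 100 mM KCl, 1 mM TCEP, 5% glycerol; an enzyme-free control was included. Protein was methanol-precipitated and filtered, and products were analysed by C18 UPLC-MS with a 2-min gradient.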
# [2] = target: T2, Histone deacetylase 6 (Danio rerio) (UniProt F8W4B7); experiment: Irreversible inhibition of Danio rerio HDAC6 catalytic domain 2 assessed as enzyme catalysed ring opening by measuring 2-(Benzylamino)pyrimidine-5-carbohydrazide level at 100 uM incubated overnight by LC-MS analysis
# T2 sequence (whole entry): T1 sequence (whole entry) with A573H
# Outline: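 Danio rerio HDAC6 catalytic domain 2 (zCD2), 50 μM, in 50 mM HEPES pH 7.5, 100 mM KCl, 1 mM TCEP, 5% glycerol, incubated overnight with 100 μM inhibitor (100 μL). Enzyme-free inhibitor controls run in parallel. Protein precipitated with methanol and filtered. Filtrate analysed by C18 reverse-phase UPLC-MS with a 2-min H2O/MeCN gradient.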
Compound,inhibition [1],Activity [2] [µM]
FC(F)c1nnc(-c2cnc(NCc3ccccc3)nc2)o1,Active,9
FC(F)(F)c1nnc(-c2cnc(NCc3ccccc3)nc2)o1,Active,18
